Values after ≈ are worked out from the molar mass of the structure shown. Active and inactive are the calls of the source. No cut-off for these calls is given here.
Experiments:
[1] = test system: Vesicular stomatitis virus; assay: Antiviral activity against in Vesicular stomatitis virus in human HEL cells assessed as reduction of virus-induced cytopathogenicity; assay type: functional
Procedure, shortened: (§1)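 Confluent cell monolayers (E6SM, HEL, HeLa or Vero, per line) inoculated with 100 CCID50 virus; 1 h adsorption, residual virus removed, then incubated with compound at 400, 200, 100 … µg/ml. Cytopathicity scored once complete in untreated virus controls; MIC = concentration inhibiting virus-induced cytopathicity.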

[2] = Cytotoxicity against human HEL cells assessed as reduction of cell growth; assay type: cell-based
Procedure, shortened: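 HEL cells; CC50 = compound concentration reducing cell growth by 50%.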

Human respirovirus 3 = assay: Antiviral activity against Parainfluenza 3 virus in african green monkey Vero cells assessed as reduction of virus-induced cytopathogenicity; assay type: functional; procedure, shortened: as §1
[3] = Cytotoxicity against human HEL cells assessed as alteration of cell morphology; assay type: cell-based
Procedure, shortened: (§2)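 Uninfected cell cultures exposed to test compounds alongside antiviral assays; minimum cytotoxic concentration (MCC) = concentration causing a microscopically detectable alteration of cell morphology.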

[4] = test system: Vesicular stomatitis virus; assay: Antiviral activity against in Vesicular stomatitis virus in human E6SM cells assessed as reduction of virus-induced cytopathogenicity; assay type: functional; procedure, shortened: as §1
Human betaherpesvirus 5 [5] = assay: Antiviral activity against human cytomegalovirus AD169 infected HEL cells assessed as reduction in virus plaque formation; assay type: functional, organism-based; details: Human betaherpesvirus 5, AD169, HEL
Human betaherpesvirus 5 [6] = assay: Antiviral activity against human cytomegalovirus Davis infected HEL cells assessed as reduction in virus plaque formation; assay type: functional, organism-based; details: Human betaherpesvirus 5, Davis
Human alphaherpesvirus 1 [7] = assay: Antiviral activity against HSV1 KOS in human E6SM cells assessed as reduction of virus-induced cytopathogenicity; assay type: functional; details: Human alphaherpesvirus 1, KOS; procedure, shortened: as §1
Human alphaherpesvirus 3 [8] = assay: Antiviral activity against TK- VZV 07/1 infected HEL cells assessed as reduction in virus plaque formation; assay type: functional, organism-based; details: Human alphaherpesvirus 3, 07/1, HEL
[9] = test system: Human immunodeficiency virus 1; assay: Antiviral activity against HIV1 3B in human MT4 cells assessed as protection against virus-induced cytopathogenicity by MTT assay; assay type: functional, organism-based; parameters: Activity: concentration or dose not given beside the values; details: for IC50: Human immunodeficiency virus 1, 3B, MT4
Procedure, shortened: (§3)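 MT-4 cells at 6 × 10⁵ cells/ml infected with HIV-1 IIIB or HIV-2 ROD at 100–300 CCID50; compounds in serial five-fold dilutions, triplicate mock- and virus-infected wells. MTT viability read at 540 and 690 nm after 5 days, median OD of three wells; EC50 = 50% protection from viral cytopathic effect.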

[10] = test system: Mammalian orthoreovirus 1; assay: Antiviral activity against Reo virus 1 in african green monkey Vero cells assessed as reduction of virus-induced cytopathogenicity; assay type: functional; procedure, shortened: as §1
Coxsackievirus B4 [11] = assay: Antiviral activity against Coxsackie virus B4 in human HeLa cells assessed as inhibition of virus-induced cytopathogenicity; assay type: functional; details: Enterovirus B; procedure, shortened: as §1
Human alphaherpesvirus 1 [12] = assay: Antiviral activity against thymidine kinase deficient and acyclovir resistant HSV1 KOS in human E6SM cells assessed as reduction of virus-induced cytopathogenicity; assay type: functional; details: Human alphaherpesvirus 1, KOS; procedure, shortened: as §1
Human alphaherpesvirus 1 [13] = assay: Antiviral activity against HSV1 KOS in human HEL cells assessed as reduction of virus-induced cytopathogenicity; assay type: functional; details: Human alphaherpesvirus 1, KOS; procedure, shortened: as §1
[14] = Cytotoxicity against human MT4 cells by MTT assay; assay type: cell-based
Procedure, shortened: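 Mock-infected MT-4 cells (6 × 10⁵ cells/ml) with serial five-fold compound dilutions in triplicate; MTT reduction read at 540 and 690 nm after 5 days, median OD of three wells; CC50 = concentration reducing OD540 of mock-infected control by 50%.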

Human alphaherpesvirus 2 [15] = assay: Antiviral activity against HSV2 G in human HEL cells assessed as reduction of virus-induced cytopathogenicity; assay type: functional; details: Human alphaherpesvirus 2, G; procedure, shortened: as §1
[16] = test system: Human immunodeficiency virus 2; assay: Antiviral activity against HIV2 ROD in human MT4 cells assessed as protection against virus-induced cytopathogenicity by MTT assay; assay type: functional, organism-based; parameters: Activity: concentration or dose not given beside the values; details: for IC50: Human immunodeficiency virus 2, ROD, MT4; procedure, shortened: as §3
Human alphaherpesvirus 3 [17] = assay: Antiviral activity against TK+ VZV OKA infected HEL cells assessed as reduction in virus plaque formation; assay type: functional, organism-based; details: Human alphaherpesvirus 3, OKA
[18] = test system: Vesicular stomatitis virus; assay: Antiviral activity against vesicular stomatitis virus in human HeLa cells assessed as inhibition of virus-induced cytopathogenicity; assay type: functional; procedure, shortened: as §1
Vero = assay: Cytotoxicity against african green monkey Vero cells; assay type: cell-based; details: chlorocebus sabaeus; procedure, shortened: as §2
Punta Toro virus = assay: Antiviral activity against Punta Toro virus in african green monkey Vero cells assessed as reduction of virus-induced cytopathogenicity; assay type: functional; procedure, shortened: as §1
[19] = test system: Respiratory syncytial virus; assay: Antiviral activity against respiratory syncytial virus in human HeLa cells assessed as inhibition of virus-induced cytopathogenicity; assay type: functional; procedure, shortened: as §1
Sindbis virus = assay: Antiviral activity against Sindbis virus in african green monkey Vero cells assessed as reduction of virus-induced cytopathogenicity; assay type: functional; procedure, shortened: as §1
[20] = Cytotoxicity against human E6SM cells; assay type: cell-based; details: E6SM cells; procedure, shortened: as §2
[21] = test system: Mycobacterium tuberculosis; assay: Antitubercular activity against Mycobacterium tuberculosis H37Rv at 6.25 ug/ml by MABA assay; assay type: functional
Human alphaherpesvirus 2 [22] = assay: Antiviral activity against HSV2 G in human E6SM cells assessed as reduction of virus-induced cytopathogenicity; assay type: functional; details: Human alphaherpesvirus 2, G; procedure, shortened: as §1
Human alphaherpesvirus 1 [23] = assay: Antiviral activity against thymidine kinase deficient and acyclovir resistant HSV1 KOS in human HEL cells assessed as reduction of virus-induced cytopathogenicity; assay type: functional; details: Human alphaherpesvirus 1, KOS; procedure, shortened: as §1
Coxsackievirus B4 [24] = assay: Antiviral activity against Coxsackie virus B4 in african green monkey Vero cells assessed as reduction of virus-induced cytopathogenicity; assay type: functional; details: Enterovirus B; procedure, shortened: as §1
[25] = Cytotoxicity against human HeLa cells; assay type: cell-based; procedure, shortened: as §2

SMILES | MIC [1] [µg/mL] | CC50 [2] [µg/mL] | MIC (Human respirovirus 3) [µg/mL] | MCC [3] [µg/mL] | MIC [4] [µg/mL] | EC50 (Human betaherpesvirus 5 [5]) [µg/mL] | EC50 (Human betaherpesvirus 5 [6]) [µg/mL] | MIC (Human alphaherpesvirus 1 [7]) [µg/mL] | EC50 (Human alphaherpesvirus 3 [8]) [µg/mL] | Activity [9] [%] | IC50 [9] [µg/mL] | MIC [10] [µg/mL] | MIC (Coxsackievirus B4 [11]) [µg/mL] | MIC (Human alphaherpesvirus 1 [12]) [µg/mL] | MIC (Human alphaherpesvirus 1 [13]) [µg/mL] | CC50 [14] [µg/mL] | MIC (Human alphaherpesvirus 2 [15]) [µg/mL] | Activity [16] [%] | IC50 [16] [µg/mL] | EC50 (Human alphaherpesvirus 3 [17]) [µg/mL] | also measured
Nc1ccc(OCc2n[nH]c(=S)n2-c2ccccc2)cc1 | > 400 | > 50 | > 80 | > 400 | > 400 | > 100 | > 100 | > 400 | > 100 | 2 | > 125 | > 80 | > 400 | > 400 | > 400 | > 125 | 240 (≈ 804 µM) | 2.5 | > 125 | > 100 | MIC [18]: > 400 µg/mL; Activity (Vero): 400 µg/mL; MIC (Punta Toro virus): > 80 µg/mL; MIC [19]: > 400 µg/mL; MIC (Sindbis virus): > 80 µg/mL; MCC [20]: > 400 µg/mL; Activity [21]: inactive; MIC (Human alphaherpesvirus 2 [22]): 240 µg/mL (≈ 804 µM); MIC (Human alphaherpesvirus 1 [23]): > 400 µg/mL; MIC (Coxsackievirus B4 [24]): 48 µg/mL (≈ 161 µM); MCC [25]: > 400 µg/mL
C=CCn1c(COc2ccc(N)cc2)n[nH]c1=S | > 400 | > 50 | > 80 | > 400 | > 400 | > 100 | > 100 | > 400 | > 100 | 3.5 | > 125 | > 80 | > 400 | > 400 | > 400 | > 125 | 240 (≈ 915 µM) | 9 | > 125 | > 100 | MIC [18]: > 400 µg/mL; Activity (Vero): 400 µg/mL; MIC (Punta Toro virus): > 80 µg/mL; MIC [19]: > 400 µg/mL; MIC (Sindbis virus): > 80 µg/mL; MCC [20]: > 400 µg/mL; Activity [21]: inactive; MIC (Human alphaherpesvirus 2 [22]): 240 µg/mL (≈ 915 µM); MIC (Human alphaherpesvirus 1 [23]): > 400 µg/mL; MIC (Coxsackievirus B4 [24]): > 80 µg/mL; MCC [25]: > 400 µg/mL
CNC(=S)Nc1ccc(OCc2n[nH]c(=S)n2C)cc1 | > 400 | > 50 | > 80 | > 400 | > 400 | > 100 | > 100 | > 400 | > 100 | 1 | > 112 | > 80 | > 400 | > 400 | > 400 | ≥ 112 | 240 (≈ 776 µM) | 1 | > 125 | > 100 | MIC [18]: > 400 µg/mL; Activity (Vero): 400 µg/mL; MIC (Punta Toro virus): > 80 µg/mL; MIC [19]: > 400 µg/mL; MIC (Sindbis virus): > 80 µg/mL; MCC [20]: > 400 µg/mL; Activity [21]: inactive; MIC (Human alphaherpesvirus 2 [22]): 240 µg/mL (≈ 776 µM); MIC (Human alphaherpesvirus 1 [23]): > 400 µg/mL; MIC (Coxsackievirus B4 [24]): > 80 µg/mL; MCC [25]: > 400 µg/mL

Reference: ChEMBL document CHEMBL1149790, “Synthesis of some novel thiourea derivatives obtained from 5-[(4-aminophenoxy)methyl]-4-alkyl/aryl-2,4-dihydro-3H-1,2,4-triazole-3-thiones and evaluation as antiviral/anti-HIV and anti-tuberculosis agents” (Eur J Med Chem, 2008)
